In ChEMBL document CHEMBL1134834, “Quinoxalinylethylpyridylthioureas (QXPTs) as potent non-nucleoside HIV-1 reverse transcriptase (RT) inhibitors. Further SAR studies and identification of a novel orally bioavailable hydrazine-based antiviral agent” (J Med Chem, 2001):

Key:
[1] = Selectivity index was determined in C8166 cells; assay type: functional
How it was run: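 C8166 CD4+ T-cell line (HTLV-I genome, only tat expressed) acutely infected with lymphocytotropic HIV-1 IIIB. […] Read-out is HIV-p24 antigen in supernatants. AZT positive control was run at the same time. SI = IC50/EC50.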

[2] = biological target: T1, Human immunodeficiency virus type 1 reverse transcriptase (Human immunodeficiency virus 1, UniProt Q72547); assay: Inhibition of HIV-1 Mutant HIV-1 RT enzymes containing the single amino acid substitution […]
Daudi = assay: Cytotoxicity on Daudi Human(DH) cell line (O.D.=0.129+/-0.018); assay type: functional; conditions: read-out: TC50 (the source's name)
C8166 = assay: Concentration which results in 50% survival of uninfected untreated control C8166 cells (cytotoxicity of the compound); assay type: functional, cell-based; conditions: Homo sapiens
How it was run: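 Toxicity in uninfected C8166 cells by MTT reduction to formazan, read spectrophotometrically.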

CEM-SS [3] = assay: Concentration which results in 50% survival of uninfected untreated control CEM-SS cells (cytotoxicity of the compound); assay type: functional, cell-based; conditions: Homo sapiens, read-out: IC50 (the source's name)
[4] = (§1) Cytotoxicity on normal human lymphocytes(HL) (O.D.=0.114+/-0.01); conditions: read-out: TC50 (the source's name)
[5] = test system: Human immunodeficiency virus 1; assay: Concentration which produces a 50% survival of HIV-1 infected cells relative to uninfected control C8166 cells; assay type: functional, organism-based; conditions: Human immunodeficiency virus 1, C8166
[6] = biological target: Human immunodeficiency virus type 1 reverse transcriptase (Human immunodeficiency virus 1, UniProt Q72547, V106A); assay: Inhibition of HIV-1 Mutant HIV-1 RT enzymes containing the single amino acid substitution V106A
CEM-SS [7] = assay: Concentration which produces a 50% survival of HIV-1 infected cells relative to uninfected control CEM-SS cells (in vitro anti-HIV activity); assay type: functional, cell-based; conditions: Homo sapiens
How it was run: (§2)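 CEM-SS T4 lymphocytes infected with wild-type HIV-1. Protection from virus-induced cell death is scored against an AZT-treated positive control run under identical conditions. […] SI = IC50/EC50.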

[8] = biological target: Human immunodeficiency virus type 1 reverse transcriptase (Human immunodeficiency virus 1, UniProt Q72547, Y181I); assay: Inhibition of HIV-1 Mutant HIV-1 RT enzymes containing the single amino acid substitution Y181I
NIH3T3 = assay: Cytotoxicity on 3T3 fibroblasts (3T3F) murine cell line (O.D.=0.131+/-0.014); assay type: functional; conditions: Mus musculus, read-out: TC50 (the source's name)
Mus musculus = species on record: Mus musculus; assay: Cytotoxicity on NSO murine cell line (O.D.=0.125+/-0.015); assay type: functional; conditions: read-out: TC50 (the source's name)
[9] = biological target: T1, Human immunodeficiency virus type 1 reverse transcriptase; assay: Inhibition of HIV-1 wild-type RT
[10] = Selectivity index was determined in CEM-SS cells; assay type: functional; how it was run: as §2
[11] = biological target: Human immunodeficiency virus type 1 reverse transcriptase (Human immunodeficiency virus 1, UniProt Q72547, K103N); assay: Inhibition of HIV-1 Mutant HIV-1 RT enzymes containing the single amino acid substitution K103N
[12] = biological target: Human immunodeficiency virus type 1 reverse transcriptase (Human immunodeficiency virus 1, UniProt Q72547, Y188L); assay: Inhibition of HIV-1 Mutant HIV-1 RT enzymes containing the single amino acid substitution Y188L
[13] = as §1; assay type: functional; conditions: read-out: TC50 (the source's name)
[14] = Selectivity index (IC50/EC50) was determined in CEM-SS cells; assay type: functional
How it was run: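 CEM-SS (T4 lymphocyte) cells infected with wild-type HIV-1 were scored for protection from virus-induced cell death. […] SI = IC50/EC50. An AZT-treated positive control was run in parallel under identical conditions.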

[15] = Selectivity index was (IC50/EC50) determined in C8166 cells; assay type: functional

O=c1c2cccn2c2c(F)cccc2n1CCNC(=S)Nc1ccc(Br)cn1
SI [1]: 105
Ki [2]: 0.8 µM
CC50 (Daudi): 510 µM
IC50 (C8166): 21 µM
CC50 (CEM-SS [3]): > 2 µM
CC50 [4]: 510 µM
EC50 [5]: 0.2 µM
Ki [6]: 0.06 µM
EC50 (CEM-SS [7]): 0.0019 µM
Ki [8]: 0.9 µM
CC50 (NIH3T3): 500 µM
CC50 (Mus musculus): 520 µM
Ki [9]: 0.04 µM
SI [10]: >110
Ki [11]: 0.4 µM
Ki [12]: 0.2 µM

Fc1cccc2c1nc(OCCNC(=S)Nc1ccc(Br)cn1)c1cccn12
Ki [2]: 0.15 µM
CC50 (Daudi): > 1000 µM
IC50 (C8166): 125 µM
CC50 (CEM-SS [3]): > 2 µM
EC50 [5]: 0.02 µM
Ki [6]: 0.029 µM
EC50 (CEM-SS [7]): 0.0029 µM
Ki [8]: 0.3 µM
CC50 [13]: > 1000 µM
CC50 (NIH3T3): > 1000 µM
SI [14]: >690
CC50 (Mus musculus): > 1000 µM
Ki [9]: 0.058 µM
SI [15]: 6250
Ki [11]: 0.35 µM
Ki [12]: 0.7 µM
